According to ChEMBL document CHEMBL3085658, “Novel toll-like receptor 4 (TLR4) antagonists identified by structure- and ligand-based virtual screening” (Eur J Med Chem, 2013):
The source made the active and inactive calls. No cut-off for these calls is given here.

biological target: T1, Toll-like receptor 4 (Homo sapiens, UniProt O00206); experiment: Antagonist activity at human TLR4 expressed in LPS-stimulated HEK293 cells co-expressing MD-2 and CD14 after 2 hrs by SEAP assay; details: not given
T1 sequence (O00206 whole entry): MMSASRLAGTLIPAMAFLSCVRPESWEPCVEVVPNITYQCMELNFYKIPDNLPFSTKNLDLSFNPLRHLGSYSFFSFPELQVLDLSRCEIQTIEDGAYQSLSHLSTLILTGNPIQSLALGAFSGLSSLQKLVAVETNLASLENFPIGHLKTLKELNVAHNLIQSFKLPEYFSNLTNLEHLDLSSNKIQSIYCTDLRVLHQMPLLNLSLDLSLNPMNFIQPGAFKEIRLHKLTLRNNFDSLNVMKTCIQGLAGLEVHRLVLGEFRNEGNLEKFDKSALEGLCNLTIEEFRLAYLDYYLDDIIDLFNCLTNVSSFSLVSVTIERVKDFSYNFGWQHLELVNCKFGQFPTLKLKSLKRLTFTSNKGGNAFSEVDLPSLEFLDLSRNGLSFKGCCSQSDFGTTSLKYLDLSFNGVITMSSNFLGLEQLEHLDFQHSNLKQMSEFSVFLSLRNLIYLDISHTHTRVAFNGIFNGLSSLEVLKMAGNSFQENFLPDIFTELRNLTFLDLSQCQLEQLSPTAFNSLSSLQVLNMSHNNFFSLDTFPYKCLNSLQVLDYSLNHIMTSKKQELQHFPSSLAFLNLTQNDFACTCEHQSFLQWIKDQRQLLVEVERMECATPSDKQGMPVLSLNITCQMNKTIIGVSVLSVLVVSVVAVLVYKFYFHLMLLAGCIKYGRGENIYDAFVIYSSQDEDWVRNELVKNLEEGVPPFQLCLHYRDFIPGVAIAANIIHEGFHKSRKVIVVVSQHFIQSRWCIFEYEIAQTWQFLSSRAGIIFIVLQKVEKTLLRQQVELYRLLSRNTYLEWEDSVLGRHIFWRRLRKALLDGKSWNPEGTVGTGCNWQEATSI

IC50	Structure (SMILES)
Not Active	CN(Cc1nc2ccccc2s1)C[C@@H](O)COc1ccc(F)cc1
Not Active	Cc1nn(Cc2ccccc2Cl)c(C)c1CN(C)CCn1nc2ccccn2c1=O
ND(Insoluble)	Cc1ccc(Cn2cc(C(=O)NNC(=O)Nc3ccc4c(c3)OCO4)ccc2=O)cc1
ND(Insoluble)	COc1ccc(NC(=N)Nc2nc(C)c(Cc3ccccc3)c(O)n2)cc1
ND(Insoluble)	O=C(CSCC(=O)Nc1ccccc1)NNC(=O)Nc1ccc(Cl)cc1
Not Active	O=C(NCCNc1ccc(Nc2ccccn2)nn1)Nc1ccccc1F
ND(Insoluble)	COc1ccc(OC[C@H](O)CN2CCc3ccccc3C2)cc1
Not Active	Nc1nc(CSc2nnc(Cc3ccccc3F)n2N)nc(Nc2ccc(Cl)cc2)n1
ND(Insoluble)	CC(C)c1ccc(NC(=O)CCc2csc(NC(=O)c3ccc[nH]c3=O)n2)cc1
Not Active	N=C(NC1=N[C@@H](CC(=O)Nc2ccc(Cl)cc2)C(O)=N1)Nc1ccccc1
ND(Insoluble)	C[C@H](SCc1nc2scc(-c3ccccc3)c2c(=O)[nH]1)C(=O)NCc1nc2ccccc2[nH]1
Not Active	Cc1nn(-c2ccccc2)c(C)c1CN(C)C[C@@H](O)Cn1cccn1
ND(Insoluble)	COc1cccc(NC(=O)/C=C(\C)NNC(=O)c2ccc(-c3ccccc3)cc2)c1
ND(Insoluble)	O=C(CSc1nnc(-c2ccc3c(c2)OCCO3)c(O)n1)Nc1ccc(F)cc1
ND(Insoluble)	CN(CC(=O)Nc1cccc(F)c1)Cc1nc2scc(-c3ccc(F)cc3)c2c(=O)[nH]1
ND(Insoluble)	N/C(=N\C(=O)c1ccc(-c2ccccc2)cc1)Nc1nc2ccccc2o1
ND(Insoluble)	O=C(CSCC(=O)Nc1ccccc1)NNC(=O)Nc1ccccc1
Not Active	N#Cc1ccc(OC[C@H](O)CNCc2nc3ccccc3s2)cc1
ND(Insoluble)	COc1ccccc1CNC(=O)c1ccccc1NS(=O)(=O)c1ccc2[nH]c(=O)[nH]c2c1
ND(Insoluble)	O=C(CCc1nc(O)c2c3c(sc2n1)CCCC3)NCC(=O)Nc1ccccc1Br
Not Active	C[C@@H](SCc1nc2scc(-c3ccccc3)c2c(=O)[nH]1)C(=O)Nc1ccc2c(c1)OCO2
Not Active	O=C(NCCNC(=O)c1cc2ccccc2[nH]1)C(=O)NCc1ccc2c(c1)OCO2

More lines, now with the values behind:

Structure (SMILES)	IC50
O=C(CSc1nnc(-c2ccc3c(c2)OCCO3)c(O)n1)Nc1ccc(F)c(F)c1	ND(Insoluble)
C[C@H](Sc1nc2scc(-c3cccs3)c2c(=O)[nH]1)C(=O)NC(=O)NC1CCCCC1	ND(Insoluble)
Cc1nn(Cc2ccccc2Cl)c(C)c1CN(C)C(=O)/C=C/c1cccs1	Not Active
CCN1CCN(CCNC(=O)[C@H](C)C2CCN(C(=O)c3cc4cc(Cl)ccc4[nH]3)CC2)CC1	ND(Insoluble)
O=C(CCc1nc2sc3c(c2c(=O)[nH]1)CCCC3)NCc1nc2ccccc2[nH]1	ND(Insoluble)
CCN(CC(=O)Nc1ccc2c(c1)OCCO2)Cc1nc2scc(-c3ccc(C)s3)c2c(=O)[nH]1	ND(Insoluble)
COc1ccc(NC(=O)CN(C)C(=O)c2cc(-c3ccc(C)s3)[nH]n2)cc1	ND(Insoluble)
Cc1ccc(C(=O)Nc2c(N)nc(SCC(=O)NCc3ccc4c(c3)OCO4)[nH]c2=O)cc1	ND(Insoluble)
CC(C)(C)[C@@H]1CCc2c(sc3nc(CCC(=O)N4CCN(c5ccccn5)CC4)[nH]c(=O)c23)C1	ND(Insoluble)
Cc1cccc(NC(=O)CNC(=O)CCc2nc(O)c3c4c(sc3n2)CCCC4)c1C	ND(Insoluble)
Cc1ncc(CN(C)C[C@@H](O)COc2ccc(F)cc2)s1	ND(Insoluble)
O=c1[nH]c(CN2CCC[C@@H]2c2ccc3c(c2)OCCCO3)nc2scc(-c3ccccc3)c12	ND(Insoluble)
Cc1nn(Cc2ccccc2Cl)c(C)c1CN(C)C(=O)/C=C/c1ccc2c(c1)OCO2	Not Active
COC(=O)c1ccc(/C=N/NC(=O)c2cc(-c3cccc([N+](=O)[O-])c3)[nH]n2)cc1	ND(Insoluble)
CC(C)(C)[C@H]1CCc2c(sc3nc(CCC(=O)NCc4ccc5c(c4)OCO5)[nH]c(=O)c23)C1	ND(Insoluble)
CN(CC(=O)Nc1ccc(Cl)c(Cl)c1)Cc1nc2scc(-c3ccc(F)cc3)c2c(=O)[nH]1	ND(Insoluble)

tested on: HEK293; experiment: Cytotoxicity against HEK293 cells after 24 hrs by flow cytometry; assay type: cell-based; details: human, hek293, 24 h
In short: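 HEK293 cells were cultured for 24 h with compound at 100 or 200 µM, with DMSO as control. Cells were then harvested and stained with propidium iodide to count dead cells. Solubility in RPMI 1640 was first checked by light microscopy for precipitation.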

Structure (SMILES)	Activity
Cc1cc([C@@H]2CCCN2C[C@H](O)COc2ccc(Cl)cc2)on1	Toxic
Cc1ccccc1NC(=O)NCCNc1ccc(Nc2ccccn2)nn1	Toxic
O=C(CN1CCC[C@H]1c1nc2ccccc2s1)c1c[nH]c(C(=O)N2CCCC2)c1	Toxic
COc1ccc(OC[C@H](O)CN(C)C(=O)c2ccc(Cl)cc2)cc1	Toxic

biological target: T1, Toll-like receptor 4; experiment: Binding affinity to human recombinant TLR4 at 20 uM by SPR method; details: not given
In short: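 Recombinant human TLR4 was amine-coupled to a CM5 chip at about 8000 RU, with a reference flow cell. Runs were at 25 °C in PBS pH 7.4 plus 2% DMSO running buffer. Compounds were injected at 20 and 200 µM for 1 min, and dissociation was monitored for 30 s. Responses were compared against buffer injection, with no regeneration.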

Activity	Structure (SMILES)
Active	COc1ccc(O)c(C(=O)c2cnc(/N=C(\N)Nc3ccc(F)cc3)nc2)c1

biological target: T1, Toll-like receptor 4; experiment: Binding affinity to human recombinant TLR4 up to 320 uM by SPR method; details: not given
In short: (§1)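 Recombinant human TLR4 was amine-coupled to a CM5 chip at about 8000 RU. Titration was run at 25 °C in PBS pH 7.4 with 2% DMSO, at 0, 5, 10, 20, 40, 80 (repeated at the end), 160 and 320 µM. Each injection lasted 1 min and dissociation was followed for 30 s. The response at the end of association was plotted against concentration.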

Activity	Structure (SMILES)
Active	COc1ccc(O)c(C(=O)c2cnc(/N=C(\N)Nc3ccc(F)cc3)nc2)c1

tested on: PBMC; experiment: Inhibition of TNFalpha secretion in human PBMC preincubated at 100 uM for 2 hrs before LPS challenge measured after 48 hrs by ELISA; assay type: functional; details: not given
In short: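 PBMCs were isolated from healthy volunteer blood and pre-incubated with compound for 2 h. They were then challenged with LPS for 48 h, with TAK-242 as positive control. Supernatant TNF-α was measured by ELISA, and significance was tested by unpaired t tests.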

Structure (SMILES)	inhibition at 100 µM
COc1ccc(O)c(C(=O)c2cnc(/N=C(\N)Nc3ccc(F)cc3)nc2)c1	87.4%
Cc1ccccc1Nc1nc(N)nc(CN2CCC[C@@H]2c2nc3ccccc3s2)n1	80.8%
CN(CC(=O)Nc1ccc(N2CCOCC2)cc1)Cc1nc2scc(-c3ccccc3)c2c(=O)[nH]1	93.3%

biological target: T1, Toll-like receptor 4; experiment: Binding affinity to human recombinant TLR4 at >320 uM by SPR method; details: not given
In short: as §1

Activity	Structure (SMILES)
inactive	COc1ccc(O)c(C(=O)c2cnc(/N=C(\N)Nc3ccc(F)cc3)nc2)c1

biological target: T1, Toll-like receptor 4; experiment: Antagonist activity at human TLR4 expressed in LPS-stimulated HEK293 cells co-expressing MDM2 and CD14 after 2 hrs by SEAP assay; assay type: cell-based; details: in the assay text read “MD-2” for “MDM2”
In short: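 HEK-Blue hTLR4 cells (HEK293 co-transfected with human TLR4, MD-2, CD14 and an inducible SEAP reporter) were cultured per provider instructions. They were pre-incubated with compound at various concentrations for 2 h at 37 C, then challenged with LPS for 20 h. Supernatant SEAP was read colorimetrically, and IC50 was calculated from the decrease in absorbance.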

IC50	Structure (SMILES)
16.6 µM	COc1ccc(O)c(C(=O)c2cnc(/N=C(\N)Nc3ccc(F)cc3)nc2)c1
64.1 µM	Cc1ccccc1Nc1nc(N)nc(CN2CCC[C@@H]2c2nc3ccccc3s2)n1
168 µM	CN(CC(=O)Nc1ccc(N2CCOCC2)cc1)Cc1nc2scc(-c3ccccc3)c2c(=O)[nH]1
